The source of these data is ChEMBL document CHEMBL4145666, “In Search of Selectivity in Inhibition of ADAM10” (ACS Med Chem Lett, 2018).

Each structure is given as a SMILES string. The source made the active and inactive calls. The calls are words filed in the database; no cut-off is given here.

Series [1] can be described thus: Primary phase half life in CD-1 mouse plasma at 10 mg/kg, ip by UPLC analysis. In kind it is ADME, organism-based. The conditions noted are these: read-out: alphat1/2. The method in brief:
(§1)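 Male CD-1 mice, 6–7 weeks old, about 30 g, fed and watered ad libitum. Single dose of 10 mg/kg ip or 25 mg/kg sc, given as 100 μL formulation; n = 3 per time point per route. At set times, blood was taken by cardiac puncture with heparinized syringes and spun to plasma. Brains were harvested after transcardiac saline perfusion, weighed and flash-frozen. Brain levels are in pmol/mg tissue.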

Series [2] concerns the target T1, Disintegrin and metalloproteinase domain-containing protein 9 (Homo sapiens) (UniProt Q13443).
T1 sequence (whole entry): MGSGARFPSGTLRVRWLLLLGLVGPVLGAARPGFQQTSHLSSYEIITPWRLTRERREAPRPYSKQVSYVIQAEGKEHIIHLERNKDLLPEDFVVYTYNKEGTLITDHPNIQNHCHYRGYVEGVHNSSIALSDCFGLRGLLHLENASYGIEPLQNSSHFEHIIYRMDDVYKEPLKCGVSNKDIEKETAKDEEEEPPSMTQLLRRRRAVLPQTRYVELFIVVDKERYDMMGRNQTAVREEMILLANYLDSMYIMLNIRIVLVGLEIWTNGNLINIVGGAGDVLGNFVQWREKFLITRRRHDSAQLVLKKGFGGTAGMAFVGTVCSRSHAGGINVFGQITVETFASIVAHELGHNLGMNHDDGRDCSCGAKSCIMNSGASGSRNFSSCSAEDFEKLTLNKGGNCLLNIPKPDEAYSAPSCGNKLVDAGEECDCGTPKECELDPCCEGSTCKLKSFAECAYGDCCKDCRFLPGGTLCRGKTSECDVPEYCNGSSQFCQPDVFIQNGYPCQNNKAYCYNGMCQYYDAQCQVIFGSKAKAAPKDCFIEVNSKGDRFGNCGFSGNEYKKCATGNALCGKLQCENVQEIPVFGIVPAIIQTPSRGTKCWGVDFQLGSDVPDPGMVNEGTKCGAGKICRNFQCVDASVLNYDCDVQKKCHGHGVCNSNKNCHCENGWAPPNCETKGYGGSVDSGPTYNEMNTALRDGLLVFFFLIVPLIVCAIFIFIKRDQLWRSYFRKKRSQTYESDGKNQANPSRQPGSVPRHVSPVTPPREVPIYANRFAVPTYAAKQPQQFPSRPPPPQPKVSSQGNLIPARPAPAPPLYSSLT
Briefly: Inhibition of recombinant human C-terminal His10-tagged ADAM9 (Ala206 to Asp697 residues) expressed in mouse cells using McaPLAQAV-Dpa-RSSSR-NH2 as substrate at 10 uM by fluorescence spectrophotometric method relative to control. The method in brief:
(§2)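 Single inhibitor concentration of 10 μM, reported as percent inhibition. Enzymes and substrates as in earlier work, with inhibition run by a previously reported protocol.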

Series [3] in a line: AUC (0 to last) in CD-1 mouse brain assessed per mg tissue at 25 mg/kg, sc by UPLC analysis. Type of series: ADME, organism-based. The following applies: in vivo. The method in brief: as §1
For series [4], the system named is Mus musculus. Briefly: Time at which plasma concentration stays above in-vitro Ki for ADAM10 in CD-1 mouse at 10 mg/kg, ip by UPLC analysis. In kind it is ADME, organism-based. The conditions noted are these: in vivo. The method in brief:
as §1

Series [5] is described as follows: Elimination half life in CD-1 mouse plasma at 25 mg/kg, sc by UPLC analysis. The conditions noted are these: read-out: beta t1/2. In kind it is ADME, organism-based. The method in brief:
as §1

A short description of series [6]: AUC (0 to last) in CD-1 mouse plasma at 10 mg/kg, ip by UPLC analysis. Type of series: ADME, organism-based. Set-up: dose 10 mg/kg, time 0 - last, route intraperitoneal. The method in brief: as §1
The target of series [7] is T2, Disintegrin and metalloproteinase domain-containing protein 10 (Homo sapiens, UniProt O14672).
T2 sequence (O14672 whole entry): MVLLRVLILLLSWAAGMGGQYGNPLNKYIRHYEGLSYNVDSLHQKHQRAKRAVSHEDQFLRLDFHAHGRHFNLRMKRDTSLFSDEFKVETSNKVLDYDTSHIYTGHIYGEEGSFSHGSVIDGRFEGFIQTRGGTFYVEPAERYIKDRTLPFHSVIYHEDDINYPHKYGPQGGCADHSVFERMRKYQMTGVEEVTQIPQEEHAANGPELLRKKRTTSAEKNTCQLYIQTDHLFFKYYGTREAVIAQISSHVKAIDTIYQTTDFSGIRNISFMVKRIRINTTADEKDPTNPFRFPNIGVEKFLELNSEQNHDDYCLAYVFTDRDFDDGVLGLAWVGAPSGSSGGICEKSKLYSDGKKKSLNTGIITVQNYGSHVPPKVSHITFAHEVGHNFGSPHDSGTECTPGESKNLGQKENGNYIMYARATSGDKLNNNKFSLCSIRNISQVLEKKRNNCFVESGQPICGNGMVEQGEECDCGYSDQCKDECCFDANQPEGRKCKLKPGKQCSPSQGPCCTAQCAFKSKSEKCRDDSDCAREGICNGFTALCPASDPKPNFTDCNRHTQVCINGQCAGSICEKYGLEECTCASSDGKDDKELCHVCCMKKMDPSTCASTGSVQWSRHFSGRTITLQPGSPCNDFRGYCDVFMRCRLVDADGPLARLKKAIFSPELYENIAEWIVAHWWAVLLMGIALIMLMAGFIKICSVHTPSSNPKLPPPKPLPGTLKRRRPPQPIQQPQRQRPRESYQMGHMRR
Briefly: Inhibition of recombinant human C-terminal His10-tagged ADAM10 (Thr214 to Glu672 residues) expressed in baculovirus infected Sf21 cells using McaKPLGL-Dpa-AR-NH2 as substrate by fluorescence spectrophotometric method. The method in brief: (§3)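 Enzymes and their substrates were obtained as in earlier work, and inhibition was run by a previously reported protocol. Ki values were measured in triplicate.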

Series [8] has as its target Matrix metalloproteinase-14 (Homo sapiens) (UniProt P50281). Briefly: Inhibition of recombinant human MMP14 catalytic domain (89 to 265 residues) expressed in Escherichia coli using MOCAc-Pro-Leu-Gly-Leu-A2pr(Dnp)-Ala-Arg-NH2 as substrate at 10 uM by fluorescence spectrophotometric method relative to control. The method in brief: as §2
Series [9] concerns Mus musculus. Briefly: Time at which brain concentration stays above in-vitro Ki for ADAM10 in CD-1 mouse at 25 mg/kg, sc by UPLC analysis. Type of series: ADME, organism-based. The following applies: in vivo. The method in brief:
as §1

The target in series [10] is T3, Interstitial collagenase (Homo sapiens) (UniProt P03956).
T3 sequence (whole entry): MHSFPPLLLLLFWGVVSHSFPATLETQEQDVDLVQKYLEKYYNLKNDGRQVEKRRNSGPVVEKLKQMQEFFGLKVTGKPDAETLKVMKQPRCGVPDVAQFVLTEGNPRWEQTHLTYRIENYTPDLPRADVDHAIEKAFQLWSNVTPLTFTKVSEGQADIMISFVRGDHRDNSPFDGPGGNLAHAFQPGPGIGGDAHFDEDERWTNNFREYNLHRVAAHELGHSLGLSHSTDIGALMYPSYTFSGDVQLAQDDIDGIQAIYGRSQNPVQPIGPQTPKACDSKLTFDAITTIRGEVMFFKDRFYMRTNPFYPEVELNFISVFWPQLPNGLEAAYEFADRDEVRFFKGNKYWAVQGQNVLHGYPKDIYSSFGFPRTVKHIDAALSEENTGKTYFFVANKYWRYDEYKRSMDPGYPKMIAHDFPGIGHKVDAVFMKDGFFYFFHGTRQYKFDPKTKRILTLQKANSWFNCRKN
Briefly: Inhibition of recombinant human MMP1 catalytic domain (Phe100 to Gln268 residues) expressed in Escherichia coli at 10 uM using McaKPLGL-Dpa-AR-NH2 as substrate by fluorescence spectrophotometric method. The method in brief: as §2

Series [11] addresses Macrophage metalloelastase (Homo sapiens, UniProt P39900). The series is described as follows: Inhibition of recombinant human MMP12 catalytic domain using Mca-PLGL-DpaAR-NH2 as substrate by fluorescence spectrophotometric method. The method in brief:
as §3

Series [12] in a line: Primary phase half life in CD-1 mouse brain at 10 mg/kg, ip by UPLC analysis. Type of series: ADME, organism-based. The conditions noted are these: read-out: alphat1/2. The method in brief: as §1
A short description of series [13]: Elimination half life in CD-1 mouse plasma at 10 mg/kg, ip by UPLC analysis. Type of series: ADME, organism-based. The following applies: read-out: beta t1/2. The method in brief: as §1
The nature of series [14]: AUC (0 to infinity) in CD-1 mouse plasma at 25 mg/kg, sc by UPLC analysis. In kind it is ADME, organism-based. Set-up: dose 25 mg/kg, route subcutaneous, time infinity. The method in brief:
as §1

The target of a further series is Neutrophil collagenase (Homo sapiens, UniProt P22894). Briefly: Inhibition of recombinant human MMP8 catalytic domain (Phe99 to Gln269 residues) expressed in Escherichia coli using McaKPLGL-Dpa-AR-NH2 as substrate by fluorescence spectrophotometric method. The method in brief: as §3
A short description of series [15]: Ratio of AUC (0 to infinity) in brain to plasma in CD-1 mouse at 25 mg/kg, sc by UPLC analysis. The following applies: read-out: Ratio AUC. In kind it is ADME, organism-based. The method in brief: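 Male CD-1 mice (6–7 weeks, about 30 g) received one dose: 10 mg/kg ip or 25 mg/kg sc, with n = 3 per time point per route. At set times, plasma came from heparinized cardiac-puncture blood. Brain was taken after transcardiac saline perfusion, weighed and flash-frozen. Brain levels were in pmol/mg tissue, plasma in μM. Value is AUCbrain/AUCplasma.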

Chain of Neutrophil collagenase (P22894 whole entry, the tested form may be a part): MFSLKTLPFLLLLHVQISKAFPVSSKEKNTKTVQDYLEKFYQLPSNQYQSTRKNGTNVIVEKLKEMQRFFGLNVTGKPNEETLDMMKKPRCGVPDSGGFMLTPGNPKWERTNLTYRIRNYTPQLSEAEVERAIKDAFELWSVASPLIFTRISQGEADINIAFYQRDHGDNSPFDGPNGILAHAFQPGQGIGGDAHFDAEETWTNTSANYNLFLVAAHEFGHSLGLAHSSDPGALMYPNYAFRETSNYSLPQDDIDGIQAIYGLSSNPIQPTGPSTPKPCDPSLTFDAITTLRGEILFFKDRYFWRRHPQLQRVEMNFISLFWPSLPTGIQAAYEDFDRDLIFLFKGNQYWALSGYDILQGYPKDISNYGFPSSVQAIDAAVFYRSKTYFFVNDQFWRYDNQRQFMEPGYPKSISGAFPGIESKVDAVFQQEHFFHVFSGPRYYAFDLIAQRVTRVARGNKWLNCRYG
Chain of Macrophage metalloelastase (P39900 whole entry, the tested form may be a part): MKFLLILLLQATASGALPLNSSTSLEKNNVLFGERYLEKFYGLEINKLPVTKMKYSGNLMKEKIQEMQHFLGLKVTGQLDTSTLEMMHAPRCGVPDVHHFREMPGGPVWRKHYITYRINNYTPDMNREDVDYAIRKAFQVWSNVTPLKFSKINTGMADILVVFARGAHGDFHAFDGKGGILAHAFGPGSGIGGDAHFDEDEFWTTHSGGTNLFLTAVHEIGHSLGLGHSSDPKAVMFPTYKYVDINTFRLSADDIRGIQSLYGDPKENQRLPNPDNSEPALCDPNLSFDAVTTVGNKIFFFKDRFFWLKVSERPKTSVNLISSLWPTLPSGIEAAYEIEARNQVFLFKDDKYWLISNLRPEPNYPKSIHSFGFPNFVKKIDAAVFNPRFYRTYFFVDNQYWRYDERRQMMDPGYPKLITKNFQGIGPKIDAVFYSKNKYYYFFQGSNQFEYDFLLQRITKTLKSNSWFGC

Regarding `O=C(NO)[C@H]1C[C@H](OC(=O)N2CCCC2)CC[C@@H]1C(=O)N1CCC(c2ccccc2)CC1`, the half-life was found to be 0.207 h in series [1], 2.63 h in series [5], 0.48 h in series [12] and 5.25 h in series [13]. For the same compound, the inhibition (as a rule, the drop in the measured response relative to a control, in per cent) is 15% in series [2] and 19% in series [8]. Moreover, the AUClast in series [3] was 51.2 pmol·min. Moreover, the Time in the series with Mus musculus [4] worked out at 6 h; in the series on Mus musculus [9] it was 100 min. Further, the AUC(0-t) (commonly the area under the concentration-time curve up to a stated or last time point) in [6] is 2.58 µM·h. Further, the Ki (as a rule, a measure of affinity in units of concentration, obtained from inhibition or displacement) in [7] turned out to be 73 nM; in series [11], 270 nM; on Neutrophil collagenase, 8700 nM. Moreover, the inhibition result in series [10] was “inactive”. The AUC(0-inf) – broadly, total exposure, with the tail of the curve extrapolated – in series [14] is 18.5 µM·h. Also, the Kp in [15] worked out at 0.0693.
